Assay results reported in ChEMBL document CHEMBL1124813, “Synthesis and antiinflammatory activity of novel 12 beta-substituted analogues of betamethasone” (1990).
Values joined by “and” are separate entries in the source; they are usually repeats but may differ in a detail not shown here. Equal entries are not always repeated.

Columns and labels:
Format in all cases: functional
Mus musculus [1] = assay: ED100 of was measured in the TPA induced mouse ear edema assay.
In short: (§1)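 Mouse ear edema induced by topical TPA at 8.8 nmol/mouse, with the test steroid applied topically to the ear.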

Mus musculus [2] = organism: Mus musculus; assay: Percentage systemic effect to assess the degree of absorption was measured 40 ugm/mouse.
In short: (§2)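 Systemic effect was measured after repeated topical high-dose applications to the mouse ear. Thymic involution was read as loss of thymus weight (n = 6). Adrenal suppression was read as inhibition of the stress-induced rise in plasma cortisol (n = 6).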

Mus musculus [3] = organism: Mus musculus; assay: Percentage systemic effect to assess the degree of absorption was measured at 100 ug/mouse.; in short: as §2
Mus musculus [4] = organism: Mus musculus; assay: Percentage systemic effect to assess the degree of absorption was measured at 10 ug/mouse.; in short: as §2
Mus musculus [5] = assay: Topical Antiinflammatory activity was measured in the TPA induced mouse ear edema assay at 10 ug/mouse.; in short: as §1
Mus musculus [6] = assay: Topical Antiinflammatory activity was measured in the TPA induced mouse ear edema assay at 40 ugm/mouse.; in short: as §1
Mus musculus [7] = organism: Mus musculus; assay: Atrophogenicity potency was observed in mouse at 200 ug/mouse.
Mus musculus [8] = assay: Systemic Antiinflammatory activity was measured in the TPA induced mouse ear edema assay at 100 ug/mouse.
In short: (§3)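 Systemic absorption was assessed by the contralateral ear assay. Ear edema was induced with TPA (8.8 nmol/mouse) and scored on the ear opposite the one receiving the topical corticoid.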

Mus musculus [9] = assay: Systemic Antiinflammatory activity was measured in the TPA induced mouse ear edema assay at 10 ug/mouse.; in short: as §3
Mus musculus [10] = assay: Systemic Antiinflammatory activity was measured in the TPA induced mouse ear edema assay at 40 ugm/mouse.; in short: as §3
Mus musculus [11] = assay: Topical Antiinflammatory activity was measured in the TPA induced mouse ear edema assay at 100 ug/mouse.; in short: as §1
Mus musculus [12] = organism: Mus musculus; assay: Skin thickness of mouse was measured at 200 ug/mouse
Mus musculus [13] = assay: Topical Antiinflammatory activity was measured in the TPA induced mouse ear edema assay at 300 ugm/mouse.; in short: as §1
Mus musculus [14] = assay: Systemic Antiinflammatory activity was measured in the TPA induced mouse ear edema assay at 300 ugm/mouse.; in short: as §3
Mus musculus [15] = organism: Mus musculus; assay: Percentage systemic effect to assess the degree of absorption was measured 25 ug/mouse; in short: as §2
Mus musculus [16] = organism: Mus musculus; assay: Percentage systemic effect to assess the degree of absorption was measured 75 ug/mouse; in short: as §2
Mus musculus [17] = assay: Topical Antiinflammatory activity was measured in the TPA induced mouse ear edema assay at 2.5 ug/mouse.; in short: as §1
Mus musculus [18] = assay: Topical Antiinflammatory activity was measured in the TPA induced mouse ear edema assay at 25 ug/mouse.; in short: as §1
Mus musculus [19] = organism: Mus musculus; assay: Atrophogenicity potency was observed in mouse at 75 ug/mouse.
Mus musculus [20] = assay: Systemic Antiinflammatory activity was measured in the TPA induced mouse ear edema assay at 2.5 ug/mouse; in short: as §3
Mus musculus [21] = assay: Systemic Antiinflammatory activity was measured in the TPA induced mouse ear edema assay at 25 ug/mouse; in short: as §3
Mus musculus [22] = assay: Systemic Antiinflammatory activity was measured in the TPA induced mouse ear edema assay at 75 ug/mouse; in short: as §3
Mus musculus [23] = organism: Mus musculus; assay: Skin thickness of mouse was measured at 75 ug/mouse
Mus musculus [24] = assay: Topical Antiinflammatory activity was measured in the TPA induced mouse ear edema assay at 75 ug/mouse.; in short: as §1
Mus musculus [25] = organism: Mus musculus; assay: Percentage systemic effect to assess the degree of absorption was measured at 40 ugm/mouse.; in short: as §2
Mus musculus [26] = assay: Topical Antiinflammatory activity was measured in the TPA induced mouse ear edema assay at 200 ug/mouse.; in short: as §1
Mus musculus [27] = assay: Systemic Antiinflammatory activity was measured in the TPA induced mouse ear edema assay at 200 ug/mouse.; in short: as §3
Mus musculus [28] = organism: Mus musculus; assay: Percentage systemic effect to assess the degree of absorption was measured at 200 ug/mouse.; in short: as §2
Mus musculus [29] = organism: Mus musculus; assay: Percentage systemic effect to assess the degree of absorption was measured at 50 ug/mouse; in short: as §2
Mus musculus [30] = assay: Topical Antiinflammatory activity was measured in the TPA induced mouse ear edema assay at 50 ug/mouse.; in short: as §1
Mus musculus [31] = organism: Mus musculus; assay: Atrophogenicity potency was observed in mouse at given dose at 300 ugm/mouse.
Mus musculus [32] = assay: Systemic Antiinflammatory activity was measured in the TPA induced mouse ear edema assay at 50 ug/mouse; in short: as §3
Mus musculus [33] = organism: Mus musculus; assay: Skin thickness of mouse was measured at 300 ugm/mouse.
Mus musculus [34] = organism: Mus musculus; assay: Percentage systemic effect to assess the degree of absorption was measured at 2.5 ug/mouse; in short: as §2
Mus musculus [35] = organism: Mus musculus; assay: Percentage systemic effect to assess the degree of absorption was measured at 75 ug/mouse; in short: as §2
Mus musculus [36] = organism: Mus musculus; assay: Skin thickness of mouse was measured at 75 ug/mouse.
Mus musculus [37] = organism: Mus musculus; assay: Percentage systemic effect to assess the degree of absorption was measured at 50 ug/mouse.; in short: as §2
Mus musculus [38] = organism: Mus musculus; assay: Percentage systemic effect to assess the degree of absorption was measured at 300 ugm/mouse.; in short: as §2
Mus musculus [39] = assay: Systemic Antiinflammatory activity was measured in the TPA induced mouse ear edema assay at 50 ug/mouse.; in short: as §3

SMILES: CCC(=O)OCC(=O)[C@@]1(OC(=O)CC)[C@@H](C)C[C@H]2C3CCC4=CC(=O)C=C[C@]4(C)[C@@]3(Cl)[C@@H](O)[C@@H](O)[C@@]21C (stereo partly drawn)
- ED100 (Mus musculus [1]): 160 µg
- Systemic effect (Mus musculus [2]): 0% and 13%
- Systemic effect (Mus musculus [3]): 5% and 14%
- Systemic effect (Mus musculus [4]): 4% and 2%
- Potency (Mus musculus [5]): 41%
- Potency (Mus musculus [6]): 67%
- Potency (Mus musculus [7]): 15.7%
- Potency (Mus musculus [8]): 21%
- Potency (Mus musculus [9]): 0%
- Potency (Mus musculus [10]): 5%
- Potency (Mus musculus [11]): 81%
- Skin thickness (Mus musculus [12]): 13.92

SMILES: CCC(=O)OCC(=O)[C@@]1(OC(=O)CC)[C@@H](C)C[C@H]2C3CCC4=CC(=O)C=C[C@]4(C)[C@@]3(Br)[C@@H](O)[C@@H](OC(=O)c3ccccc3)[C@@]21C (stereo partly drawn)
- Potency (Mus musculus [13]): 84%
- Potency (Mus musculus [14]): 0%

SMILES: CCC(=O)OCC(=O)[C@@]1(OC(=O)CC)[C@@H](C)C[C@H]2[C@@H]3CCC4=CC(=O)C=C[C@]4(C)[C@@]3(Cl)[C@@H](O)C[C@@]21C [BECLOMETHASONE DIPROPIONATE]
- ED100 (Mus musculus [1]): 110 µg
- Systemic effect (Mus musculus [15]): 52% and 32%
- Systemic effect (Mus musculus [16]): 67% and 36%
- Potency (Mus musculus [17]): 60%
- Potency (Mus musculus [18]): 78%
- Potency (Mus musculus [19]): 51%
- Potency (Mus musculus [20]): 12%
- Potency (Mus musculus [21]): 40%
- Potency (Mus musculus [22]): 52%
- Skin thickness (Mus musculus [23]): 8.12
- Potency (Mus musculus [24]): 93%

SMILES: CCC(=O)OCC(=O)[C@@]1(OC(=O)CC)[C@@H](C)C[C@H]2C3CCC4=CC(=O)C=C[C@]4(C)[C@@]3(F)[C@@H](O)[C@@H](OC(=O)CC)[C@@]21C (stereo partly drawn)
- ED100 (Mus musculus [1]): 400 µg
- Systemic effect (Mus musculus [3]): 4% and 0%
- Systemic effect (Mus musculus [4]): 0%
- Systemic effect (Mus musculus [25]): 1% and 6%
- Potency (Mus musculus [5]): 21%
- Potency (Mus musculus [26]): 77%
- Potency (Mus musculus [6]): 50%
- Potency (Mus musculus [8]): 0%
- Potency (Mus musculus [9]): 0%
- Potency (Mus musculus [27]): 0%
- Potency (Mus musculus [10]): 0%
- Potency (Mus musculus [11]): 69%

SMILES: CCC(=O)OCC(=O)[C@@]1(OC(=O)CC)[C@@H](C)C[C@H]2C3CCC4=CC(=O)C=C[C@]4(C)[C@@]3(Cl)[C@@H](O)[C@@H](OC(=O)CC)[C@@]21C (stereo partly drawn)
- ED100 (Mus musculus [1]): 400 µg
- Systemic effect (Mus musculus [3]): 5%
- Systemic effect (Mus musculus [28]): 0% and 6%
- Systemic effect (Mus musculus [29]): 4% and 5%
- Potency (Mus musculus [26]): 71%
- Potency (Mus musculus [13]): 84%
- Potency (Mus musculus [30]): 47%
- Potency (Mus musculus [31]): 0.1%
- Potency (Mus musculus [8]): 0%
- Potency (Mus musculus [27]): 0%
- Potency (Mus musculus [14]): 0%
- Potency (Mus musculus [32]): 0%
- Potency (Mus musculus [11]): 53%
- Skin thickness (Mus musculus [33]): 16.5

SMILES: CCC(=O)OCC(=O)[C@@]1(OC(=O)CC)[C@@H](C)C[C@H]2C3CCC4=CC(=O)C=C[C@]4(C)[C@@]3(Br)[C@@H](O)[C@@H](OC(=O)CC)[C@@]21C (stereo partly drawn)
- ED100 (Mus musculus [1]): 325 µg
- Systemic effect (Mus musculus [3]): 6%
- Systemic effect (Mus musculus [28]): 2% and 0%
- Systemic effect (Mus musculus [29]): 2%
- Potency (Mus musculus [26]): 70%
- Potency (Mus musculus [13]): 96%
- Potency (Mus musculus [30]): 36%
- Potency (Mus musculus [8]): 0%
- Potency (Mus musculus [27]): 0%
- Potency (Mus musculus [14]): 0%
- Potency (Mus musculus [32]): 0%
- Potency (Mus musculus [11]): 45%

SMILES: CCC(=O)OCC(=O)[C@@]1(OC(=O)CC)[C@@H](C)C[C@H]2C3CCC4=CC(=O)C=C[C@]4(C)[C@@]3(F)[C@@H](O)[C@@H](O)[C@@]21C (stereo partly drawn)
- ED100 (Mus musculus [1]): 140 µg
- Systemic effect (Mus musculus [2]): 13% and 10%
- Systemic effect (Mus musculus [3]): 21% and 30%
- Systemic effect (Mus musculus [4]): 9% and 1%
- Potency (Mus musculus [5]): 46%
- Potency (Mus musculus [6]): 60%
- Potency (Mus musculus [8]): 19%
- Potency (Mus musculus [9]): 7%
- Potency (Mus musculus [10]): 11%
- Potency (Mus musculus [11]): 82%

SMILES: CCCC(=O)O[C@@H]1[C@H](O)[C@@]2(Br)C(CCC3=CC(=O)C=C[C@@]32C)[C@@H]2C[C@H](C)[C@](OC(=O)CC)(C(=O)COC(=O)CC)[C@@]12C (stereo partly drawn)
- Potency (Mus musculus [13]): 68%
- Potency (Mus musculus [14]): 0%

SMILES: CCC(=O)OCC(=O)[C@@]1(OC(=O)CC)[C@@H](C)C[C@H]2C3CCC4=CC(=O)C=C[C@]4(C)[C@@]3(Br)[C@@H](O)[C@@H](OC(=O)c3ccco3)[C@@]21C (stereo partly drawn)
- Potency (Mus musculus [13]): 69%
- Potency (Mus musculus [14]): 0%

SMILES: CCC(=O)OCC(=O)[C@@]1(OC(=O)CC)[C@@H](C)C[C@H]2[C@@H]3CCC4=CC(=O)C=C[C@]4(C)[C@@]3(F)[C@@H](O)C[C@@]21C [BETAMETHASONE DIPROPIONATE]
- ED100 (Mus musculus [1]): 110 µg
- Systemic effect (Mus musculus [34]): 30% and 12%
- Systemic effect (Mus musculus [35]): 87% and 37%
- Skin thickness (Mus musculus [36]): 9.39
- Potency (Mus musculus [17]): 59%
- Potency (Mus musculus [18]): 76%
- Potency (Mus musculus [19]): 43%
- Potency (Mus musculus [20]): 27%
- Potency (Mus musculus [21]): 30%
- Potency (Mus musculus [22]): 72%
- Potency (Mus musculus [24]): 93%

SMILES: CCC(=O)OCC(=O)[C@@]1(OC(=O)CC)[C@@H](C)C[C@H]2C3CCC4=CC(=O)C=C[C@]4(C)[C@@]3(Br)[C@@H](O)[C@@H](O)[C@@]21C (stereo partly drawn)
- ED100 (Mus musculus [1]): 325 µg
- Systemic effect (Mus musculus [3]): 0% and 14%
- Systemic effect (Mus musculus [28]): 7% and 15%
- Systemic effect (Mus musculus [37]): 7% and 12%
- Systemic effect (Mus musculus [38]): 7% and 15%
- Potency (Mus musculus [26]): 91%
- Potency (Mus musculus [13]): 99%
- Potency (Mus musculus [30]): 57%
- Potency (Mus musculus [8]): 17%
- Potency (Mus musculus [27]): 17%
- Potency (Mus musculus [14]): 22%
- Potency (Mus musculus [39]): 16%
- Potency (Mus musculus [11]): 86%

SMILES: CCC(=O)OCC(=O)[C@@]1(OC(=O)CC)[C@@H](C)C[C@H]2C3CCC4=CC(=O)C=C[C@]4(C)[C@@]3(Br)[C@@H](O)[C@@H](OC(=O)CC(C)C)[C@@]21C (stereo partly drawn)
- Potency (Mus musculus [13]): 54%
- Potency (Mus musculus [14]): 0%
